Among the data in ChEMBL document CHEMBL1132437, “Synthesis and antimicrobial activity of 4H-4-oxoquinolizine derivatives: consequences of structural modification at the C-8 position” (1999) are ED50 and MIC values, retold here.

≈ marks a conversion by molar mass, not a printed value. Where only a bound is given, the exact number is not on record here.

Holding throughout (assay type): functional
The subject of assay [1] is Mus musculus. The assay is described as follows: In vivo efficacy against Staphylococcus aureus NCTC 10649M in mouse protection test after subcutaneous administration. The following applies: sc. A digest of the protocol: (§1)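 Mouse protection model: mice infected intravenously with 100-fold LD50 of the organism. Compound given by subcutaneous injection or oral gavage at 1 and 5 h after infection, over a dose range. Deaths tracked for 7 days post-inoculation. ED50 is the dose giving 50% survival of treated mice over the trial.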

In assay [2] the test system is Staphylococcus aureus. As to the kind of experiment: In vitro antibacterial activity against gram-positive Staphylococcus aureus NCTC 10649M. The following applies: Staphylococcus aureus, NCTC 10649; read-out: MIC. A digest of the protocol: (§2)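 Agar dilution MIC determination following the National Committee for Clinical Laboratory Standards recommendations.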
Assay [3] has as its system Pseudomonas aeruginosa. The assay is described as follows: In vitro antibacterial activity against gram negative P. aeruginosa DPHP 5263. The note with it: Pseudomonas aeruginosa, DPHP 5263; read-out: MIC. A digest of the protocol:
as §2

The test system of assay [4] is Mus musculus. As to the kind of experiment: InIn vivo efficacy against Escherichia coli JUHL in mouse protection test after administration by oral gavage. In outline: as §1
Assay [5] relates to Staphylococcus aureus. The assay is described as follows: In vivo efficacy against Staphylococcus aureus NCTC 10649M in mouse protection test after p.o. administration. A digest of the protocol: as §1
The subject of another assay is Streptococcus pneumoniae. As to the kind of experiment: In vivo efficacy against Streptococcus pneumoniae ATCC 6303 in mouse protection test after s.c. administration. In outline: as §1
The next assay has as its system Enterococcus faecium. As to the kind of experiment: In vitro antibacterial activity against gram-positive Enterococcus faecium ATCC 8043. The note with it: Enterococcus faecium, ATCC 8043; read-out: MIC. In outline: as §2
Assay [6] relates to Staphylococcus aureus. The assay is described as follows: In vitro antibacterial activity against gram-positive Staphylococcus aureus 1775. The following applies: Staphylococcus aureus; read-out: MIC. A digest of the protocol: as §2
The subject of assay [7] is Pseudomonas aeruginosa. As to the kind of experiment: In vivo efficacy against Pseudomonas aeruginosa 5007 in mouse protection test after administration by oral gavage. The note with it: Pseudomonas aeruginosa, po; read-out: ED50. A digest of the protocol: as §1
The subject of assay [8] is Mus musculus. The assay is described as follows: IIn vivo efficacy against Streptococcus pneumoniae ATCC 6303 in mouse protection test after administration by oral gavage. In outline:
as §1

Another assay relates to Burkholderia cepacia. As to the kind of experiment: In vitro antibacterial activity against gram negative Pseudomonas cepacia 2961. The following applies: Burkholderia cepacia; read-out: MIC. A digest of the protocol:
as §2

Assay [9] concerns Escherichia coli. As to the kind of experiment: In vitro antibacterial activity against gram negative Escherichia coli KNK 437. The note with it: Escherichia coli; read-out: MIC. In outline:
as §2

Assay [10] deals with Pseudomonas aeruginosa. The assay is described as follows: In vivo efficacy against Pseudomonas aeruginosa 5007 in mouse protection test after subcutaneous administration. The following applies: Pseudomonas aeruginosa, sc; read-out: ED50. In outline: as §1
Assay [11] relates to Escherichia coli. As to the kind of experiment: In vivo efficacy against Escherichia coli JUHL in mouse protection test after subcutaneous administration. In outline:
as §1

Assay [12] relates to Mus musculus. The assay is described as follows: In vivo efficacy against Streptococcus pneumoniae ATCC 6303 in mouse protection test […]. A digest of the protocol: as §1
The subject of assay [13] is Escherichia coli. The assay is described as follows: In vivo efficacy against Escherichia coli JUHL in mouse protection test after p.o. administration. A digest of the protocol:
as §1

Assay [14] has as its system Mus musculus. As to the kind of experiment: In vivo efficacy against Staphylococcus aureus NCTC 10649M in mouse protection test after sub cutaneous administration. In outline:
as §1

As usually defined, the ED50 is the midpoint of the dose-response relation. As usually defined, the MIC is the lowest concentration that inhibits growth of the organism. Turning to `Cc1c(N2C[C@H]3CCN[C@H]3C2)c(F)cn2c(=O)c(C(=O)O)cc(C3CC3)c12`, the ED50 with Mus musculus [1] was 1.5 mg/kg; with Mus musculus [4], 10 mg/kg; with Staphylococcus aureus [5] (Staphylococcus aureus, po, read-out: ED50), 5 mg/kg; in the assay on Streptococcus pneumoniae (Streptococcus pneumoniae, sc, read-out: ED50), 2.3 mg/kg; in the assay with Pseudomonas aeruginosa [7], above 50 mg/kg; with Mus musculus [8], 11.2 mg/kg. In addition, the ED50 in the assay with Pseudomonas aeruginosa [10] was found to be 18 mg/kg; with Escherichia coli [11] (Escherichia coli, sc, read-out: ED50) it was 0.8 mg/kg. Moreover, the MIC came to 0.1 µg/mL (≈ 0.269 µM) in the assay with Staphylococcus aureus [2]; 0.62 µg/mL (≈ 1.67 µM) in the assay on Pseudomonas aeruginosa [3]; 0.2 µg/mL (≈ 0.538 µM) in the assay on Enterococcus faecium; 6.2 µg/mL (≈ 16.7 µM) with Staphylococcus aureus [6]; 0.78 µg/mL (≈ 2.1 µM) in the assay on Burkholderia cepacia; 0.39 µg/mL (≈ 1.05 µM) in the assay on Escherichia coli [9].

As to `Cc1c(N2CC[C@H](C)C(N)C2)c(F)cn2c(=O)c(C(=O)O)cc(C3CC3)c12` (single isomer, unassigned), the ED50 in the assay with Mus musculus [12] was 5.2 mg/kg; in the assay on Staphylococcus aureus [5], 6.3 mg/kg; in the assay on Streptococcus pneumoniae, 8 mg/kg; in the assay on Escherichia coli [13], 12.5 mg/kg; in the assay with Mus musculus [14], 1.2 mg/kg; in the assay with Pseudomonas aeruginosa [7] it was above 50 mg/kg. The median effective dose (ED50) is above 32 mg/kg with Pseudomonas aeruginosa [10] and 2 mg/kg in the assay with Escherichia coli [11].
